Laboratory results reported in ChEMBL document CHEMBL2424634, “Synthesis and SAR studies of 5-(pyridin-4-yl)-1,3,4-thiadiazol-2-amine derivatives as potent inhibitors of Bloom helicase” (Bioorg Med Chem Lett, 2013).
Values after ≈ are worked out from the molar mass of the structure shown. Active and inactive are the calls of the source. No cut-off for these calls is given here.

Experiments:
[1] = biological target: T1, RecQ-like DNA helicase BLM (Homo sapiens, UniProt P54132); test: Inhibition of BLM (unknown origin) by gel-based DNA unwinding assay
[2] = organism: Homo sapiens; test: Selectivity ratio of IC50 for WRN (unknown origin) to IC50 for BLM (unknown origin)
[3] = biological target: T2, ATP-dependent DNA helicase Q1 (Homo sapiens, UniProt P46063); test: Inhibition of RECQ1 (unknown origin) by gel-based DNA unwinding assay
T2 sequence (P46063 whole entry): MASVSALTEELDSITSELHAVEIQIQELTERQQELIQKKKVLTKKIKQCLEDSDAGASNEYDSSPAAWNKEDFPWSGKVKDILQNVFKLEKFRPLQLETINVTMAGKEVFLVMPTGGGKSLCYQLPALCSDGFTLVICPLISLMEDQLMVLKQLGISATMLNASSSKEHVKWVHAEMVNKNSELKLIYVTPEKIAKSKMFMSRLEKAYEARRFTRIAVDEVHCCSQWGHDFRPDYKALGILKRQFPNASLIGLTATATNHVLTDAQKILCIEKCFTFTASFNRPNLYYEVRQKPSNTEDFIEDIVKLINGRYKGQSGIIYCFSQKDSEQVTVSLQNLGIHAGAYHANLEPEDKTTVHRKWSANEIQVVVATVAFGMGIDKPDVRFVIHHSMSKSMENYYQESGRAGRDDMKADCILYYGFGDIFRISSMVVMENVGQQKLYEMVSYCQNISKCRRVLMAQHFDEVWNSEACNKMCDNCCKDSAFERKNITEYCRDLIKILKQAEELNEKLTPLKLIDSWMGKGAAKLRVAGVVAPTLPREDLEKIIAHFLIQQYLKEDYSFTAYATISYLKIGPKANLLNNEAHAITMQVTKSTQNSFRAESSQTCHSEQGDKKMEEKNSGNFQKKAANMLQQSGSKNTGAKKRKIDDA

[4] = biological target: Bifunctional 3'-5' exonuclease/ATP-dependent helicase WRN (Homo sapiens, UniProt Q14191); test: Inhibition of WRN (unknown origin) by gel-based DNA unwinding assay
[5] = organism: Homo sapiens; test: Increase of sister chromatid exchange in human BLM-deficient PSNG13 cells at 1 to 5 uM; assay type: functional
How it was run: (§1)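 Used an isogenic pair of cell lines derived from GM08505 Bloom syndrome cells: PSNF5 (expresses BLM) and PSNG13 (lacks BLM). Cells were treated across a dose range and sister chromatid exchange frequency was scored.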

[6] = biological target: T1, RecQ-like DNA helicase BLM; test: Inhibition of BLM in human PSNF5 cells assessed as increase of sister chromatid exchange at 1 to 5 uM; assay type: cell-based; how it was run: as §1
[7] = biological target: T1, RecQ-like DNA helicase BLM; test: Displacement of TAMRA-labeled oligonucleotide from BLM (unknown origin)
[8] = biological target: T1, RecQ-like DNA helicase BLM; test: Inhibition of BLM (unknown origin) binding to single-stranded DNA by fluorescence polarization analysis
[9] = tested on: Liver; test: Half life in mouse liver microsomes in presence of NADPH; assay type: ADME, Microsome
[10] = Metabolic stability of the compound in mouse plasma assessed as compound remaining after 5 hrs; assay type: ADME, cell-free; details: read-out: Stability
[11] = Kinetic solubility of the compound in PBS buffer at pH 7.4; assay type: physicochemical; details: read-out: Kinetic_solubility
How it was run: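 Kinetic solubility in PBS, pH 7.4, determined by chemiluminescent nitrogen detection (CLND) and by UV-Vis detection.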

[12] = biological target: T1, RecQ-like DNA helicase BLM; test: Non-competitive inhibition of BLM (unknown origin) using ATP by Lineweaver-Burk double reciprocal plot analysis

Bifunctional 3'-5' exonuclease/ATP-dependent helicase WRN, sequence (Q14191 whole entry): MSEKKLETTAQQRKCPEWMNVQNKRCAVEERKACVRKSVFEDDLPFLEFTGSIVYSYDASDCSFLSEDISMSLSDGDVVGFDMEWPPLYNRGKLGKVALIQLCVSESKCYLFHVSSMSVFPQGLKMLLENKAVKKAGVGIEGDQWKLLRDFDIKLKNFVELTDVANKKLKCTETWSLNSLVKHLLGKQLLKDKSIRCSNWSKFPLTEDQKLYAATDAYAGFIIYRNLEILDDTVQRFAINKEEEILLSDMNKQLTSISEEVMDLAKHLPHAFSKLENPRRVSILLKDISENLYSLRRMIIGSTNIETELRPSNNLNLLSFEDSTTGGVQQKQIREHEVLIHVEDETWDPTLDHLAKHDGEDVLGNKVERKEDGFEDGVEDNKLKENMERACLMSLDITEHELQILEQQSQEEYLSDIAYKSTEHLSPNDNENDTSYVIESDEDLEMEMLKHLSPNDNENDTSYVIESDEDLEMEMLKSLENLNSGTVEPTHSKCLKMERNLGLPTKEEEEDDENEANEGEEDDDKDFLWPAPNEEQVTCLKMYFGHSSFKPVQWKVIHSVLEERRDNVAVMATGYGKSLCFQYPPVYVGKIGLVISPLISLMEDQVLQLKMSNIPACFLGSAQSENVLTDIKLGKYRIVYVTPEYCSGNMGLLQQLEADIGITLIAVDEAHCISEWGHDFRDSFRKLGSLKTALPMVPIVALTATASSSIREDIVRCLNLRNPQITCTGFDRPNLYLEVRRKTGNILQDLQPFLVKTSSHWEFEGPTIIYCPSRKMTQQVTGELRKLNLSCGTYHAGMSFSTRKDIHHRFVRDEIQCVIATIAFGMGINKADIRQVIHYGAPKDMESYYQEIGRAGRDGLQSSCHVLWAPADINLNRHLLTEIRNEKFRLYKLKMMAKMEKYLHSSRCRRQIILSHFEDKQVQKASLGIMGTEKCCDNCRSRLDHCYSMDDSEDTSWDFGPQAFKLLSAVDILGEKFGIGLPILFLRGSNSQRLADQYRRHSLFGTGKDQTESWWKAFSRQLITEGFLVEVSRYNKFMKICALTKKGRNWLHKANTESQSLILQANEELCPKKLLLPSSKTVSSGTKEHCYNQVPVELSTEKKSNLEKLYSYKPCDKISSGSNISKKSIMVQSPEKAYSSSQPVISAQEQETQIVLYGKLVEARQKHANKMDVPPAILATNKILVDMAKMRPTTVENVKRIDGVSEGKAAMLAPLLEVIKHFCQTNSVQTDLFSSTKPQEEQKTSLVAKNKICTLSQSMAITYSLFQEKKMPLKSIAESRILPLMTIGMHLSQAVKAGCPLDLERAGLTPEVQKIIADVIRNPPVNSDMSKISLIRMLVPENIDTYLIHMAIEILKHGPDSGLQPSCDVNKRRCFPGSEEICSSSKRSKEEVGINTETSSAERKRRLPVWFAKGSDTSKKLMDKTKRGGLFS
T1 sequence (P54132 whole entry): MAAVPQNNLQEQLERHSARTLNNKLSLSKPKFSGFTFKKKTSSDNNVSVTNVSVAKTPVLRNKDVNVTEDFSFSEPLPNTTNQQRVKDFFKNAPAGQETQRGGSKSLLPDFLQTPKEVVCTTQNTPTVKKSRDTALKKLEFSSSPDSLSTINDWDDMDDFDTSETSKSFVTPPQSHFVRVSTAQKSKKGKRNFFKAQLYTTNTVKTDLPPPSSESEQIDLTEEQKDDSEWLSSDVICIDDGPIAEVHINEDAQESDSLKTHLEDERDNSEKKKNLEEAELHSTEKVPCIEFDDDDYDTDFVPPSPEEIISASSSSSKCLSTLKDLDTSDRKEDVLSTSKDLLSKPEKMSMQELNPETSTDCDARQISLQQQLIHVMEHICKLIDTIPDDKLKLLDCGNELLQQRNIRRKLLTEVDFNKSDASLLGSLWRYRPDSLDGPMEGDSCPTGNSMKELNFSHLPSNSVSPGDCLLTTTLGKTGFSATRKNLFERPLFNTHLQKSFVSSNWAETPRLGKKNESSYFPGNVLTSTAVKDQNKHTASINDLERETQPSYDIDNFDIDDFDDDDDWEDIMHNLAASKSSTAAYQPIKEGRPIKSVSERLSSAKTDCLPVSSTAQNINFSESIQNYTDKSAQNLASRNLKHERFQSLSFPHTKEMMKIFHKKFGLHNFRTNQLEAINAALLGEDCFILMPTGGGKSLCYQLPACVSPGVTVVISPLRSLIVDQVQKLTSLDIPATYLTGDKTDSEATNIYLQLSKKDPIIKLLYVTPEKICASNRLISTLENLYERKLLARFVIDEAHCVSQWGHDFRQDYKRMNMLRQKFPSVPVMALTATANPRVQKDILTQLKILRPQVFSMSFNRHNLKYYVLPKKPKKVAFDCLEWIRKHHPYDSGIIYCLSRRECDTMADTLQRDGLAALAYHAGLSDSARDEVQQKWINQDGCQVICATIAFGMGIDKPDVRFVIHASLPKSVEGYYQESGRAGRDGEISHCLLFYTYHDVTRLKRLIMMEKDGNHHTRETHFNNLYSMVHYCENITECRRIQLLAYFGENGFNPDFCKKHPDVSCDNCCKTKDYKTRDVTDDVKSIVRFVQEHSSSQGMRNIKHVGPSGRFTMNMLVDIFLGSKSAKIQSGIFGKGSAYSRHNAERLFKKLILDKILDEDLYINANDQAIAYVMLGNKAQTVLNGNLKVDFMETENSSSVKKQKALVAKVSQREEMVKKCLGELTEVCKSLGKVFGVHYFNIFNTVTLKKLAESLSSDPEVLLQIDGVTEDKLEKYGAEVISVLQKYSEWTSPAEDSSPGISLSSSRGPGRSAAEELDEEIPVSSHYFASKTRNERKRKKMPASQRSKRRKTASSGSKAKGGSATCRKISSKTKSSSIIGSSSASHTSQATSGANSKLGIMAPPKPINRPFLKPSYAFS

Structure (SMILES)	IC50 ([1]; read-out: IC50) [µM]	IC50 [1]	other results
O=C(Nc1ccc(Cl)c([N+](=O)[O-])c1)Nc1nnc(-c2ccncc2)s1	1.3	–	–
N#Cc1ccc(NC(=O)Nc2nnc(-c3ccncc3)s2)cc1	7.9	–	–
N#Cc1ccc(NC(=O)Nc2nnc(-c3ccncc3)s2)cc1Cl	1.6	–	–
O=C(Nc1ccc(-c2cn[nH]c2)c(C(F)(F)F)c1)Nc1nnc(-c2ccncc2)s1	14.2	–	–
N#Cc1ccc(NC(=O)Nc2nnc(-c3ccncc3)s2)cc1Br	0.91	–	–
O=C(Nc1ccc(Cl)c(Cl)c1)Nc1nnc(C2CCCCC2)s1	–	Not Active	–
O=C(Nc1ccccc1)Nc1nnc(-c2ccncc2)s1	–	Not Active	–
Nc1ccc(-c2nnc(NC(=O)Nc3ccc(Cl)c(Cl)c3)s2)cc1	49	–	–
CN(C(=O)Nc1ccc2ccccc2c1)c1nnc(-c2ccncc2)s1	–	Not Active	–
O=C(Nc1ccc(Cl)c(C(F)(F)F)c1)Nc1nnc(-c2ccncc2)s1	7.1	–	–
Cc1cc(NC(=O)Nc2nnc(-c3ccncc3)s2)ccc1-c1cn[nH]c1	16.8	–	–
O=C(Nc1ccc(Br)cc1)Nc1nnc(-c2ccncc2)s1	12.6	–	–
O=C(Nc1ccc(Cl)cc1)Nc1nnc(-c2ccncc2)s1	40	–	–
Cc1cc(NC(=O)Nc2nnc(-c3ccncc3)s2)ccc1C#N	3.2	–	–
O=C(Nc1ccc(F)c(F)c1)Nc1nnc(-c2ccncc2)s1	8.9	–	–
O=C(Nc1ccc(Cl)c(Cl)c1)Nc1ncc(-c2ccncc2)s1	–	Not Active	–
O=C(Nc1ccc(Cl)c(Cl)c1)Nc1cc(-c2ccncc2)n[nH]1	–	Not Active	–
N#Cc1ccc(NC(=O)Nc2nnc(-c3ccncc3)s2)cc1C(F)(F)F	5.6	–	–
O=C(Nc1ccc(Cl)c(Cl)c1)Nc1nnc(-c2ccncc2)s1	1.4	–	Ratio IC50 [2]: 2.4; IC50 [3]: > 50 µM; IC50 [4]: 3.4 µM

Structure (SMILES)	IC50 ([1]; read-out: IC50) [µM]	IC50 [1]	other results
O=c1c(Nc2ccc(Cl)c(Cl)c2)c(Nc2nnc(-c3ccncc3)s2)c1=O	4.3	–	–
O=C(Nc1ccc(Cl)c(Cl)c1)NC1CCN(c2ccncc2)CC1	–	Not Active	–
O=C(Nc1ccc(Cl)c(Cl)c1)Nc1nnc(NC2CCNCC2)s1	–	Not Active	–
O=C(Nc1ccc(Cl)c(Cl)c1)Nc1nnc(-c2ccccc2)s1	–	Not Active	–
O=C(Nc1ccc(-n2ccnc2)c(F)c1)Nc1nnc(-c2ccncc2)s1	10	–	–
N#Cc1cccc(NC(=O)Nc2nnc(-c3ccncc3)s2)c1	8.9	–	–
O=C(Nc1ccc(Cl)c(Cl)c1)N1CCC(c2ccncc2)C1 (stereo not given)	–	Not Active	–
N#Cc1cc(NC(=O)Nc2nnc(-c3ccncc3)s2)ccc1Cl	0.1	–	Ratio IC50 [2]: 16; IC50 [4]: 1.6 µM
O=C(Nc1ccc(Cl)c(Cl)c1)Nc1ccnc(-c2ccncc2)n1	–	Not Active	–
S=C(Nc1ccc(Cl)c(Cl)c1)Nc1nnc(-c2ccncc2)s1	4	–	–
Cc1cc(NC(=O)Nc2nnc(-c3ccncc3)s2)ccc1F	15.8	–	–
N#Cc1cc(NC(=O)Nc2nnc(-c3ccncc3)s2)ccc1F	0.3	–	Ratio IC50 [2]: 7.3; IC50 [3]: > 50 µM; IC50 [4]: 2.2 µM
N#Cc1cc(NC(=O)Nc2nnc(-c3ccncc3)s2)ccc1-c1cn[nH]c1	1.1	–	Activity [5]: inactive; inhibition [6]: Dose-dependent effect; inhibition [7]: Active; inhibition [8]: Dose-dependent effect; t1/2 [9]: > 1.33 h; remaining at 5 h [10]: 100%; solubility kinetic [11]: 10 µM (≈ 3.88 µg/mL); Ratio IC50 [2]: 6.5; IC50 [3]: > 50 µM; IC50 [4]: 7.1 µM; inhibition [12]: Active
O=C(Nc1ccc(Cl)c(Cl)c1)Nc1nnc(-c2ccncc2)o1	–	Not Active	–
O=C(Cc1ccc2ccccc2c1)Nc1nnc(-c2ccncc2)s1	–	Not Active	–
O=C(Nc1ccc(-n2cncn2)c(F)c1)Nc1nnc(-c2ccncc2)s1	14.1	–	–
O=C(Nc1ccc(Cl)c(Cl)c1)N1CCN(c2ccncc2)CC1	–	Not Active	–
Nc1cc(NC(=O)Nc2nnc(-c3ccncc3)s2)ccc1Cl	11.2	–	–
CN1CCN(c2nnc(NC(=O)Nc3ccc(Cl)c(Cl)c3)s2)CC1	–	Not Active	–

Structure (SMILES)	IC50 ([1]; read-out: IC50) [µM]	IC50 [1]	other results
O=C(Nc1ccc(Cl)c(Cl)c1)Nc1nnc(-c2cccnc2)s1	3.5	–	–
NC(=Nc1ccc(Cl)c(Cl)c1)Nc1nnc(-c2ccncc2)s1	14.1	–	–
O=C(Nc1ccc(Cl)c(Cl)c1)Nc1nnc(-c2ccccn2)s1	–	Not Active	–
N#Cc1cc(NC(=O)Nc2nnc(-c3ccncc3)s2)ccc1Br	0.11	–	Ratio IC50 [2]: 10; IC50 [3]: > 50 µM; IC50 [4]: 1.1 µM
N#Cc1cc(NC(=O)Nc2nnc(-c3ccncc3)s2)ccc1-c1ccc[nH]1	1.8	–	–
Cc1cc(NC(=O)Nc2nnc(-c3ccncc3)s2)ccc1Br	13.4	–	–
O=C(Nc1ccc(Cl)c(Cl)c1)Nc1cccc(-c2ccncc2)n1	4	–	–
O=C(Nc1ccc(Cl)c(Cl)c1)Nc1ccc(-c2ccncc2)s1	–	Not Active	–
O=S(=O)(Cc1ccc(Cl)c(Cl)c1)Nc1nnc(-c2ccncc2)s1	–	Not Active	–
O=C(Nc1ccc(F)c(C(F)(F)F)c1)Nc1nnc(-c2ccncc2)s1	–	–	t1/2 [9]: > 1.33 h; remaining at 5 h [10]: 100%; solubility kinetic [11]: 1 µM (≈ 0.383 µg/mL); IC50 [3]: > 50 µM; IC50 [4]: 2.7 µM
O=C(Nc1ccc(-n2cncn2)c(C(F)(F)F)c1)Nc1nnc(-c2ccncc2)s1	36	–	–
O=C(Nc1ccc(F)cc1)Nc1nnc(-c2ccncc2)s1	14.1	–	–
O=C(Nc1ccc(Cl)c(Cl)c1)Nc1nc(-c2ccncc2)cs1	28.1	–	–
Nc1ccc(NC(=O)Nc2nnc(-c3ccncc3)s2)cc1C(F)(F)F	40	–	–
N#C/N=C(/Nc1ccc(F)c(C(F)(F)F)c1)Nc1nnc(-c2ccncc2)s1	–	Not Active	–
O=C(Nc1nnc(-c2ccncc2)s1)Oc1ccc2ccccc2c1	–	Not Active	–
O=C(Nc1ccc(Cl)c(Cl)c1)Nc1nnc(N2CCNCC2)s1	–	Not Active	–
Cc1cc(NC(=O)Nc2nnc(-c3ccncc3)s2)ccc1Cl	7.9	–	–
O=C(Nc1ccc(Br)c(Br)c1)Nc1nnc(-c2ccncc2)s1	2.1	–	Ratio IC50 [2]: 1.4; IC50 [4]: 2.9 µM
